Test results as given in paper PMC13022283 (Scientific Reports, 2026).
“Also recorded” adds a separate entry of the source.

Experiments:
[1] = biological target: T1, h-NTPDase1 (Homo sapiens, UniProt P49961); test: h-NTPDase activity assay; format: biochemical; conditions: for inhibition at 100 µM: read-out: % Inhibition h-NTPDase1
T1 sequence (P49961 1-510): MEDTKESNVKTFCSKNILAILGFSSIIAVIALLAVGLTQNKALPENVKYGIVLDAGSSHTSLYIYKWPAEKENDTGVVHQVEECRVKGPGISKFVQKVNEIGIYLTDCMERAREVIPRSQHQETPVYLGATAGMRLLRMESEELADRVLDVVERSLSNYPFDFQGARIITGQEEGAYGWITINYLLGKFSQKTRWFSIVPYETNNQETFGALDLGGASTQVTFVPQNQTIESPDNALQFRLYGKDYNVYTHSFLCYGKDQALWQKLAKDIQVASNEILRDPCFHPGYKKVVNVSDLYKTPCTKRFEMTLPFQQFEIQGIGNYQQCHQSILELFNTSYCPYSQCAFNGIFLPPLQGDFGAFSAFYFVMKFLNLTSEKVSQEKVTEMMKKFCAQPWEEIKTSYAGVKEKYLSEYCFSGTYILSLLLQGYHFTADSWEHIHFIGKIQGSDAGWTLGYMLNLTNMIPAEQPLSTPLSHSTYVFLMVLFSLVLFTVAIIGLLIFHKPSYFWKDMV

[2] = biological target: T2, h-NTPDase8 (Homo sapiens, UniProt Q5MY95); test: h-NTPDase activity assay; format: biochemical; conditions: for inhibition at 100 µM: read-out: % Inhibition h-NTPDase8, at 100 µM
T2 sequence (Q5MY95 1-495): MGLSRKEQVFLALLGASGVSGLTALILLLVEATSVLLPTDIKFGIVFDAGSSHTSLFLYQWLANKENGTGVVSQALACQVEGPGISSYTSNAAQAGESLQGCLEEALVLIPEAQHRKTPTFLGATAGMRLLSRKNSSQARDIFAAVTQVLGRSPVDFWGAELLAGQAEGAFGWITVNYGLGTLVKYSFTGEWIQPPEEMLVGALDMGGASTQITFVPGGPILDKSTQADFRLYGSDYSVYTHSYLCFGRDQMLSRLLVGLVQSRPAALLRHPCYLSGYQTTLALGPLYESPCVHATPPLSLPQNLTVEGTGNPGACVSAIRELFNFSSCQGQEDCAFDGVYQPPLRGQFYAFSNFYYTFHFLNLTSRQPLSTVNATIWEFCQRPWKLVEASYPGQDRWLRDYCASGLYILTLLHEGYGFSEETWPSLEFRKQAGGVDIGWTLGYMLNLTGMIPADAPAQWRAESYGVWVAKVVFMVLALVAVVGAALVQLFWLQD

[3] = system: A549 human lung carcinoma cells; test: Fluorescence microscopy of treated cells; format: cell-based; conditions: A549, 10 μM, 24 h incubation
[4] = system: h-NTPDases; test: h-NTPDase activity assay, all four isoenzymes; format: biochemical, human
Outline: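 Human NTPDase1, -2, -3 or -8 came from COS-7 cells transfected with plasmids via Lipofectamine, harvested at 44–48 h, sonicated and cleared of nuclei, with protein measured by Bradford. Enzyme per well was 12, 37, 43 or 63 ng respectively. Compound (0.1 mM final) was pre-incubated 10 min at 37 °C in 50 mM Tris–HCl, 5 mM CaCl2, pH 7.4. The reaction was started with ATP (100 µM), run 15 min, and stopped with malachite green; Pi was read at 630 nm.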

[5] = system: MCF-7 breast cancer cells; test: MTT assay; format: cell-based, human; conditions: MCF-7, 100 μM, 24 h, 100 µM

Compound: O=C(NCc1ccc(F)cc1)c1ccc2ncccc2c1 [Compound 4b, N-(4-fluorobenzyl)quinoline-6-carboxamide]
- IC50 [1]: 3.46 ± 0.49 µM
- inhibition at 100 µM [1]: 68.9%
- IC50 [2]: 0.44 ± 0.08 µM
- inhibition at 100 µM [2]: 83%

Compound: Cc1ccc(CNC(=O)c2ccc3ncccc3c2)cc1 [Compound 4c, N-(4-methylbenzyl)quinoline-6-carboxamide]
- IC50 [1]: 6.13 ± 0.64 µM
- inhibition at 100 µM [1]: 57.7%
- IC50 [2]: 0.99 ± 0.13 µM
- inhibition at 100 µM [2]: 70.9%

Compound: O=C(Nc1c(F)cccc1F)c1ccc2ncccc2c1 [Compound 4d, N-(2,6 difluorophenyl)quinoline-6-carboxamide]
- inhibition at 100 µM [1]: 76.1%
- cytotoxicity seen in bright-field images [3]: no signs of cytotoxicity
- inhibition at 100 µM [2]: 33%

Compound: O=C(Nc1ccc(F)cc1F)c1ccc2ncccc2c1 [Compound 4e, N-(2,4 difluorophenyl)quinoline-6-carboxamide]
- activity against all four h-NTPDase isoenzymes [4]: poor activity; also recorded: inactive
- inhibition at 100 µM [1]: 32.6%
- inhibition at 100 µM [2]: 39.5%

Compound: O=C(Nc1ccccn1)c1ccc2ncccc2c1 [Compound 4g, N-(pyridin-2-yl)quinoline-6-carboxamide]
- IC50 [1]: 0.61 ± 0.09 µM
- inhibition at 100 µM [1]: 58.5%
- inhibition at 100 µM [2]: 20.4%

Compound: O=C(Nc1ccccc1I)c1ccc2ncccc2c1 [Compound 4h, N-(2-iodophenyl)quinoline-6-carboxamide]
- inhibition at 100 µM [1]: 18.4%
- IC50 [2]: 3.29 ± 0.36 µM
- inhibition at 100 µM [2]: 65.6%

Compound: O=C(Nc1ccc(I)cc1)c1ccc2ncccc2c1 [Compound 4k, N-(4-Iodophenyl)quinoline-6-carboxamide]
- activity against all four h-NTPDase isoenzymes [4]: poor activity
- inhibition at 100 µM [1]: 33.8%
- % Viability [5]: 43.1%
- inhibition at 100 µM [2]: 27%

Compound: Cc1ccc(F)cc1NC(=O)c1ccc2ncccc2c1 [Compound 4l, N-(5-fluoro 2-methylphenyl)quinoline-6-carboxamide]
- activity against all four h-NTPDase isoenzymes [4]: poor activity
- inhibition at 100 µM [1]: 32.4%
- inhibition at 100 µM [2]: 26.1%
